Measured values reported in ChEMBL document CHEMBL4513216, “Probing the Open Global Health Chemical Diversity Library for Multistage-Active Starting Points for Next-Generation Antimalarials” (ACS Infect Dis, 2020).

Assay: Toxicity liver stage against HepG2, at 10uM
Format: cell-based
Design: test concentration 10 uM, cell line HepG2-A16-CD81EGFP
Settings: human, HepG2-A16-CD81EGFP cells; read-out: INHIBITION
Method in brief: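 Uninfected HepG2-A16-CD81EGFP cells, 3 × 10^3 per well, 1536-well, plated on prespotted compound at 10 μM final, parasite-free screening media added to match infected plates; puromycin 10 μM positive, DMSO 0.5% negative; run in parallel with 48 h PbLuc assay at 37 °C, 5% CO2; viability by CellTiter-Glo luminescence, normalized to controls.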

SMILES	cytotoxicity at 10 µM [%]
CS(=O)(=O)c1ccc(O[C@H]2COCCN(Cc3ccncc3)C2)cc1	-5.33
Cc1ccc2nc3n(c2c1)[C@@H](CNCc1nccs1)COC3	-4.31
O=C(c1cccnc1SCc1ccccc1)N1CC[C@@H](O)C1	-2.04
CC(=O)N1N=C(c2ccco2)OC1C(=O)N(CC(C)C)CC(C)C (stereo not drawn)	-1.31
Nc1cccnc1N1CCN(c2ccccc2)CC1	-2.95
CSCC[C@H](NC(=O)CCn1ccc2c(Cl)cccc21)C(=O)O	2.42
O=C(Nc1ccccn1)c1csc(NC2CCCC2)n1	9.09
CS(=O)(=O)N1CCC(CNC(=O)C2CCCC2)CC1	1.2
CC(=O)N1CCC2(CC1)CN(C(=O)c1ccc3c(c1)OCCO3)C2	9.15
CN1C(=O)CC[C@@H]2[C@H]1CCN2S(=O)(=O)c1cccs1	-1.54
CCOCC1CN(c2ncc(F)cn2)Cc2cn(CC)nc21 (stereo not drawn)	8.31
O=C(c1ccnnc1)N1CCc2onc(CN3CCCC3)c2C1	7.31
CN(C)CCN1CCN(CC2CC2)c2ncccc2C1	-3.03
Cc1cccc(N2CC3(CCN(S(=O)(=O)c4ccccc4)C3)CC2=O)c1 (stereo not drawn)	11
Cn1nccc1C(=O)N1CCCC2(CCN(c3ccsc3)C2=O)C1 (stereo not drawn)	-121
Cc1nccc([C@@H]2C[C@@H]3CCN(Cc4cccs4)C[C@H]3O2)n1	-143
CC(C)c1cc2c(O)nc(CSCC(=O)O)nc2s1	-4.61
CN1CCN(c2nc(O)c3c(-c4ccccn4)ccnc3n2)CC1	-6.6
Cc1ccc(OCc2ccc(C(=O)O)s2)cc1C	9.18
O=C(NCc1ccccc1)NCc1nc(-c2ccncc2)n[nH]1	0.449
COCC(=O)N1CCCCC1c1ccncn1 (stereo not drawn)	-27.8

SMILES	cytotoxicity at 10 µM [%]
CC(NC(=O)N1CCS(=O)(=O)CC1)c1ccc(F)cc1Cl (stereo not drawn)	-1.28
CCC(CC)c1cc(C(=O)N2CCN(C(C#N)C(C)C)CC2)on1 (stereo not drawn)	1.87
O=C(CCC1CCCC1)N1CCC(O)(C(F)(F)F)C1 (stereo not drawn)	-0.0394
CCCC(C)CS(=O)(=O)NCc1cccnc1N(C)C (stereo not drawn)	2.96
COC(=O)C1CCCCN1C(=O)c1ccc(N(C)C)cc1F (stereo not drawn)	5.97
COc1ccc(C)cc1CN(C)CC(N)=O	-0.691
CN(C)c1nc(CNC(=O)NC2COc3ccccc32)cs1 (stereo not drawn)	-3.38
CC(Cc1ccc(C(F)(F)F)cc1)C(=O)N1CCCS1(=O)=O (stereo not drawn)	-1.01
CC(NC(=O)CCNC(=O)c1ccoc1)c1ccccc1 (stereo not drawn)	5.66
CC(C)c1nccn1CCC(=O)NCC(C)(O)c1ccco1 (stereo not drawn)	1.23
CC(C)N1CCCC(CNC(=O)c2ccnc(-n3ccnc3)c2)C1 (stereo not drawn)	-6.23
Cn1cc(N2CCCC(Nc3ccc4c(c3)CCC(=O)N4)C2=O)cn1 (stereo not drawn)	-1.56
O=C(Cc1cccs1)NCc1ccnc(OC2CCOCC2)c1	-1.22
CCOCCOC(C)C(=O)Nc1ccc2c(ccn2CC)c1 (stereo not drawn)	3.99
O=C(c1ccc(-n2cccc2)c(F)c1)N1CCCN2CCCC2C1 (stereo not drawn)	-2.45
CN(C)CCN1CCC(NC2CSCCc3ccccc32)CC1 (stereo not drawn)	-8.77
O=C(Nc1cccc(N2CCN(CC3CC3)CC2)c1)N1CCCC1	0.441
O=C(NCc1ccccc1Cn1cncn1)N1CCCC1	-5
CC(C)(C)C(=O)NCC(=O)NC1CC(c2cccc(Cl)c2)C1 (stereo not drawn)	-1.72
O=C(Nc1cc(C2CCOCC2)[nH]n1)c1ccc(Cl)cn1	0.78
COc1ccccc1CNC(=O)CNc1ccccc1C(C)=O	4.7

SMILES	cytotoxicity at 10 µM [%]
CC(C1CC1)n1nccc1NC(=O)CN(C)C(=O)OC(C)(C)C (stereo not drawn)	0.258
Cc1cccc(C(C)(C)CNC(=O)CCSc2nnnn2C)c1	-1.09
Cc1cccc(NC(=O)CCNCc2c(C)nn(C)c2N(C)C)n1	7.82
O=C(CNC(=O)c1cnc2ccccc2c1O)NCCn1ccnc1	-3.02
CCN(C)CC1CCN(C(=O)Nc2ccc(-c3csnn3)cc2)C1 (stereo not drawn)	-2.15
CC(=O)N1CCN(Cc2nnc(C(C)(C)C)o2)CC1	-0.549
Cc1nc(C)n(CC2CN(CCc3ccncc3)CCO2)n1 (stereo not drawn)	-14.7
CCN(CC)C(CNC(=O)c1ccc(S(C)(=O)=O)cc1)c1ccco1 (stereo not drawn)	-0.00646
Cc1ccc(C(=O)N2C[C@H](OCC3CCOCC3)[C@H]3OCCC[C@H]32)o1	-0.714
Cc1nc(O)cc(CN2CC=C(c3cnn(C(C)(C)C)c3)CC2)n1	-7.17
CCc1nnsc1C(=O)NCCC1CN(C(C)C)CCO1 (stereo not drawn)	-7.07
Cc1cc(C(=O)N2CCc3c(nc(-c4ccncc4)[nH]c3=O)C2)no1	-1.28
COc1cccc(-c2n[nH]cc2C(=O)NC(C)c2n[nH]c(C)n2)c1 (stereo not drawn)	-6.26
CCC(C(=O)N(C)Cc1cc(C2CC2)[nH]n1)n1cccn1 (stereo not drawn)	-8.35
Cc1cncc(C(=O)N2CCC3(CC2)C(=O)Nc2ccccc23)c1	-137
Cc1cc(C2CCC2)nc(N2CCC3(CCNC(=O)CC3)CC2)n1	-10.1
CCN(CCc1nc2cc(C)ccc2[nH]1)C(=O)[C@@H](N)CCSC	-9.28
CCn1ncnc1C1CC(=O)NCc2nc(N3CCCC3)sc21 (stereo not drawn)	-2.4
Cc1cc(C)c2nc(CN(C)C(C)c3ccncn3)cc(O)c2c1 (stereo not drawn)	4.11
O=C1CCC2(CCN(Cc3ncccn3)CC2)CN1CCCO	-8.11
COC1CCN(S(=O)(=O)NCC2COc3ccccc3C2)CC1 (stereo not drawn)	-1.08

SMILES	cytotoxicity at 10 µM [%]
CCn1nc(C)c(CN(CCOC)C(=O)c2ccccc2N(C)C)c1C	-1.14
CN(Cc1csc(-c2cccs2)n1)C(=O)CCn1ccccc1=O	22.7
Cc1ccc(NC2CCN(C(=O)c3cnn(C(C)(C)C)c3)CC2)nn1	-0.939
CC(C)(C)c1ncc(C(=O)NCCNS(C)(=O)=O)s1	-6.14
COc1ccc(NC(=O)C(C)n2cncn2)cn1 (stereo not drawn)	-16.4
Cc1ccc(-c2noc(CN3CCn4c(nnc4C4CC4)C3)n2)cc1	-9.04
CC(C)CN(Cc1nc2c(cnn2C)c(=O)[nH]1)CC(C)C	-5.36
Cc1csc(N2CCCN(C(=O)C3(C#N)CCCC3)CC2)n1	-1.01
CCc1n[nH]c(C2CN(C(=O)Cc3cccs3)CCO2)n1 (stereo not drawn)	2.83
Cc1nn(C)c(C)c1C1CCCN1Cc1nc2ccccc2c(=O)[nH]1 (stereo not drawn)	-15.9
Cc1nc(-c2ccc(Cl)s2)sc1C(=O)NCCS(N)(=O)=O	-2.09
Cc1nc(C2CCCN2C(=O)c2cc3c(s2)CCCC3)no1 (stereo not drawn)	-11.2
CCOCC1CC2(CCN(C(=O)c3ccc4ccccc4n3)CC2)CO1 (stereo not drawn)	3.79
Cc1noc(C)c1CN1CCn2cc(CN3CCCCC3)nc2C1	8.95
Cc1occc1C(=O)N1CCC2(CCN(Cc3cccs3)C2)CC1	-4.58
CC(C)NC1CCc2c(ccc(=O)n2CCN(C)C)C1 (stereo not drawn)	-1.7
CC(C)(C)c1n[nH]cc1CNC1CCC(C(F)(F)F)CC1 (stereo not drawn)	4.25
CN1CCN(Cc2cccnc2)C2(CCN(C3CCOCC3)C2)C1=O (stereo not drawn)	-5.87
CC(C)NC1CC2(CCNCC2)c2cc(F)ccc21 (stereo not drawn)	-9.05
COCCN1C(=O)[C@@H]2CC[C@H]1CN(c1ncccn1)C2	7.01
